# According to publication PMC9588736 (Cell chemical biology, 2022):
# Read-outs that look alike come from different tables or passages of the source.
# Key:
# [1] = biological target: BRD4 (Homo sapiens, UniProt O60885); assay: Immunoblot of BRD4 degradation in MM.1S cells; assay type: cell-based; conditions: for cellular degradation of BRD4, linker library: 16 h
# In short: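 MM.1S cells were treated with test compound for 16 h (24 h in the initial screen). For rescue, cells were pretreated 2 h with 10 μM KEAP1 inhibitor, 10 μM JQ1 or 1 μM MLN4924. Lysates in RIPA were BCA-normalised, run on 4–12% gels and blotted to PVDF with IRDye secondaries. BRD4 bands were quantified relative to β-actin. Two independent experiments.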
# [2] = biological target: KEAP1-BRD4BD2 (Homo sapiens, UniProt O60885+Q14145); assay: KEAP1-BRD4BD2 dimerization TR-FRET assay; assay type: biochemical
# Chain of KEAP1-BRD4BD2 (Q14145 321-609 limits assumed, other chains not shown): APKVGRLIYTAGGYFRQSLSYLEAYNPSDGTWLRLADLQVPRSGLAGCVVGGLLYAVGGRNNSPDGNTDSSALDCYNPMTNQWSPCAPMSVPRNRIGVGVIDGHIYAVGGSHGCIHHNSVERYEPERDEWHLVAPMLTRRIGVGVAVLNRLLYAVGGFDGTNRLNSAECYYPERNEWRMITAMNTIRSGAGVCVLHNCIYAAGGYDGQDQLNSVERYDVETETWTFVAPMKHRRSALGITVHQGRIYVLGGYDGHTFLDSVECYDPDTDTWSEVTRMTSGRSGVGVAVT
# In short: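 TR-FRET mix: 200 nM biotinylated human BRD4BD2, 200 nM Alexa Fluor 647-labelled human KEAP1 (residues 321–609, insect-cell expressed, SpyCatcher-labelled) and 2 nM Eu-streptavidin. Buffer was 50 mM Tris pH 8.0, 200 mM NaCl, 0.1% Pluronic F-68, 0.5% BSA and 1 mM TCEP; compound was titrated. After 15 min at room temperature, excitation was 337 nm and the 665/620 nm ratio was read over thirty 200-s cycles. Mean ± SD of ≥3 technical replicates; two independent experiments.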
# [3] = biological target: T1, KEAP1 (Homo sapiens, UniProt Q14145); assay: KEAP1-NRF2 displacement TR-FRET assay; assay type: binding
# Target sequence in this assay (Q14145 321-609): as the sequence (Q14145 321-609 limits assumed, other chains not shown) above
# [4] = biological target: CRBN (Homo sapiens, UniProt Q96SW2); assay: Immunoblot of CRBN in MM.1S cells; assay type: cell-based
# Chain of CRBN (Q96SW2 whole entry): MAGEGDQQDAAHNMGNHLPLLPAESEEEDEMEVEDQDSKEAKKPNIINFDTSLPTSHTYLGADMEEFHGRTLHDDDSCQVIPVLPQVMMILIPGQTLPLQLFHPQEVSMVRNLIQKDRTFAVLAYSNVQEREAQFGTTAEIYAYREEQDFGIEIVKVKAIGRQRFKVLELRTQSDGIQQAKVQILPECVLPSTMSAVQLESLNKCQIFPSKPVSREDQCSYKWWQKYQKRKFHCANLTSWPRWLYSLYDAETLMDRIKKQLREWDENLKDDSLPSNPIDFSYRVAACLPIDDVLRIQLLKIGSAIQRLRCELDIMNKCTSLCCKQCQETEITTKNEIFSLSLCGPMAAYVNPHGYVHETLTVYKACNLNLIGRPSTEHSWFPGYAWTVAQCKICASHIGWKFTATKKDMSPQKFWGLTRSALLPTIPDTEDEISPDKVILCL
# [5] = tested on: OVCAR8 cells; assay: Proteomics profiling of KEAP1-CRBN PROTACs; assay type: cell-based, human; conditions: legend: MM.1S cells, 5 h, 5 μM
# [6] = biological target: T1, KEAP1; assay: Immunoblot of KEAP1 degradation in WT and CRBN−/− MM.1S cells; assay type: cell-based; conditions: for KEAP1 degradation in CRBN knockout cells: CRBN−/− MM.1S cells; for KEAP1 degradation in CRBN knockout cells / KEAP1 degradation in wildtype cells: 5 μM, 2-hour treatment; for KEAP1 degradation: MM.1S cells; for KEAP1 degradation in wildtype cells: wildtype MM.1S cells
# Target sequence in this assay (Q14145 whole entry): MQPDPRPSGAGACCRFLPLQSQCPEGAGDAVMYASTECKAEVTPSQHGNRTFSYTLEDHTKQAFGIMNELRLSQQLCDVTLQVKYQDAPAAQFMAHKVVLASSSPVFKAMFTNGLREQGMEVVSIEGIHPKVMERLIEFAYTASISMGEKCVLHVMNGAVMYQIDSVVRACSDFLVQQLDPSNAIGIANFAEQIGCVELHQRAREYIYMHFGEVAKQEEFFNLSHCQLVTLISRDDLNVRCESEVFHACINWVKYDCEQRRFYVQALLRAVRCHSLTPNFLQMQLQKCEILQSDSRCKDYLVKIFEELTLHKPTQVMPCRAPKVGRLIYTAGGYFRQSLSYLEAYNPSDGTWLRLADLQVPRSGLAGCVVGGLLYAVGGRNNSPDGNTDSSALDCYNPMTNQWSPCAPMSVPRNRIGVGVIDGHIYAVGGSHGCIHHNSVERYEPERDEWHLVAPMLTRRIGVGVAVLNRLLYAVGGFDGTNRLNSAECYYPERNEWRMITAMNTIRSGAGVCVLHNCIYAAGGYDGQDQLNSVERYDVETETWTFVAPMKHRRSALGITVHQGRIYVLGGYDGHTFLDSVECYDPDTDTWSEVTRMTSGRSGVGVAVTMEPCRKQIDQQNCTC
# [7] = tested on: MM.1S cells; assay: Antiproliferation assay; assay type: cell-based; conditions: Homo sapiens, MM1.S, 72 h, read-out: anti-proliferative effect
# In short: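 MM.1S cells (RPMI, 10% FBS, 1% Pen/Strep, 37°C, 5% CO2) seeded at 10000 cells/well and grown 12 h, then exposed to test compound for 72 h. Viability read by CellTiter-Glo luminescence. Dose-response curves fitted by non-linear regression. Mean ± SEM of three technical replicates; representative of two independent experiments.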
structure (smiles),measurement,setting,value
"COc1cc(C(CC(=O)O)c2ccc(C)c(CN3C[C@@H](C)Oc4cc(CCCCCCNC(=O)C[C@@H]5N=C(c6ccc(Cl)cc6)c6c(sc(C)c6C)-n6c(C)nnc65)ccc4S3(=O)=O)c2)cc2nnn(C)c12 (mixture of isomers) [DGY-06–177, 3-(3-(((R)-7-(6-(2-((S)-4-(4-chlorophenyl)-2,3,9-trimethyl-6H-thieno[3,2-f][1,2,4]triazolo[4,3-a][1,4]diazepin-6-yl)acetamido)hexyl)-4-methyl-1,1-dioxido-3,4-dihydro-2H-benzo[b][1,4,5]oxathiazepin-2-yl)methyl)-4-methylphenyl)-3-(7-methoxy-1-methyl-1H-benzo[d][1,2,3]triazol-5-yl)propanoic acid]",concentration at which hook effect is exhibited,"[1]; MM.1S cells, 24 h",5 µM
same,concentration of maximal BRD4 degradation,"[1]; MM.1S cells, 24 h",1 µM
same,concentration at which KEAP1-BRD4BD2 dimerization is promoted,[2],approximately 100 nM
same,IC50,[3],145 nM
"COc1cc(C(CC(=O)O)c2ccc(C)c(CN(C)S(=O)(=O)c3ccc(OCCCCCCNC(=O)C[C@@H]4N=C(c5ccc(Cl)cc5)c5c(sc(C)c5C)-n5c(C)nnc54)cc3)c2)cc2nnn(C)c12 (stereo partly drawn) [DGY-05–089, 3-(3-(((4-((6-(2-((S)-4-(4-chlorophenyl)-2,3,9-trimethyl-6H-thieno[3,2-f][1,2,4]triazolo[4,3-a][1,4]diazepin-6-yl)acetamido)hexyl)oxy)-N-methylphenyl)sulfonamido)methyl)-4-methylphenyl)-3-(7-methoxy-1-methyl-1H-benzo[d][1,2,3]triazol-5-yl)propanoic acid]",BRD4 degradation,"[1]; MM.1S cells, 24 h",failed to degrade BRD4
same,KEAP1-BRD4BD2 ternary complex formation / dimerization,[2],did not induce ternary complex formation
same,IC50,"[3]; read-out: IC50, KEAP1-NRF2 TR-FRET displacement",147 nM
"COc1cc([C@H](CC(=O)O)c2ccc(C)c(CN3C[C@@H](C)Oc4cc(CCCCCCNC(=O)C[C@@H]5N=C(c6ccc(Cl)cc6)c6c(sc(C)c6C)-n6c(C)nnc65)ccc4S3(=O)=O)c2)cc2nnn(C)c12 [DGY-06–177-pk1, (R)-3-(3-(((R)-7-(6-(2-((S)-4-(4-chlorophenyl)-2,3,9-trimethyl-6H-thieno[3,2-f][1,2,4]triazolo[4,3-a][1,4]diazepin-6-yl)acetamido)hexyl)-4-methyl-1,1-dioxido-3,4-dihydro-2H-benzo[b][1,4,5]oxathiazepin-2-yl)methyl)-4-methylphenyl)-3-(7-methoxy-1-methyl-1H-benzo[d][1,2,3]triazol-5-yl)propanoic acid]",concentration at which KEAP1-BRD4BD2 dimerization is induced,[2],~ 10 μM
"COc1cc([C@@H](CC(=O)O)c2ccc(C)c(CN3C[C@@H](C)Oc4cc(CCCCCCNC(=O)COc5cccc6c5C(=O)N(C5CCC(=O)NC5=O)C6=O)ccc4S3(=O)=O)c2)cc2nnn(C)c12 (stereo partly drawn) [NJH-04–086, (3S)-3-(3-(((4R)-7-(6-(2-((2-(2,6-dioxopiperidin-3-yl)-1,3-dioxoisoindolin-4-yl)oxy)acetamido)hexyl)-4-methyl-1,1-dioxido-3,4-dihydro-2H-benzo[b][1,4,5]oxathiazepin-2-yl)methyl)-4-methylphenyl)-3-(7-methoxy-1-methyl-1H-benzo[d][1,2,3]triazol-5-yl)propanoic acid]",effect on CRBN,[4],spared CRBN
same,selectivity of degradation across the proteome,[5],clear degradation of KEAP1 and a few zinc finger proteins
same,KEAP1 degradation in CRBN knockout cells,[6],not CRBN^−/− MM.1S cells
same,KEAP1 degradation,[6],rapid degradation of KEAP1
same,KEAP1 degradation in wildtype cells,[6],observed KEAP1 degradation
"COc1cc([C@@H](CC(=O)O)c2ccc(C)c(CN3C[C@@H](C)Oc4cc(CCCCCCNC(=O)COc5cc6c7c(cccc7c5)C(=O)N(C5CCC(=O)NC5=O)C6=O)ccc4S3(=O)=O)c2)cc2nnn(C)c12 (stereo partly drawn) [NJH-04–087, (3S)-3-(3-(((4R)-7-(6-(2-((2-(2,6-dioxopiperidin-3-yl)-1,3-dioxo-2,3-dihydro-1H-benzo[de]isoquinolin-5-yl)oxy)acetamido)hexyl)-4-methyl-1,1-dioxido-3,4-dihydro-2H-benzo[b][1,4,5]oxathiazepin-2-yl)methyl)-4-methylphenyl)-3-(7-methoxy-1-methyl-1H-benzo[d][1,2,3]triazol-5-yl)propanoic acid]",effect on CRBN,[4],spared CRBN
same,selectivity of degradation across the proteome,[5],selective for inducing degradation of KEAP1 across the proteome and does not degrade any zinc finger proteins
same,KEAP1 degradation in CRBN knockout cells,[6],not CRBN^−/− MM.1S cells
same,KEAP1 degradation,[6],rapid degradation of KEAP1
same,KEAP1 degradation in wildtype cells,[6],observed KEAP1 degradation
"COc1cc([C@@H](CC(=O)O)c2ccc(C)c(CN3C[C@@H](C)Oc4cc(CCCCCCNC(=O)COc5cc6c7c(cccc7c5)C(=O)N(C5CCC(=O)N(C)C5=O)C6=O)ccc4S3(=O)=O)c2)cc2nnn(C)c12 (stereo partly drawn) [NJH-04–202, (3S)-3-(7-methoxy-1-methyl-1H-benzo[d][1,2,3]triazol-5-yl)-3-(4-methyl-3-(((4R)-4-methyl-7-(6-(2-((2-(1-methyl-2,6-dioxopiperidin-3-yl)-1,3-dioxo-2,3-dihydro-1H-benzo[de]isoquinolin-5-yl)oxy)acetamido)hexyl)-1,1-dioxido-3,4-dihydro-2H-benzo[b][1,4,5]oxathiazepin-2-yl)methyl)phenyl)propanoic acid]","KEAP1 degradation, negative control","[6]; WT MM.1S cells, 4 h",did not induce KEAP1 degradation
"COc1cc([C@@H](CC(=O)O)c2ccc(C)c(CN3C[C@@H](C)Oc4cc(CCCCNC(=O)C[C@@H]5N=C(c6ccc(Cl)cc6)c6c(sc(C)c6C)-n6c(C)nnc65)ccc4S3(=O)=O)c2)cc2nnn(C)c12 [NJH-05–138, (S)-3-(3-(((R)-7-(4-(2-((S)-4-(4-chlorophenyl)-2,3,9-trimethyl-6H-thieno[3,2-f][1,2,4]triazolo[4,3-a][1,4]diazepin-6-yl)acetamido)butyl)-4-methyl-1,1-dioxido-3,4-dihydro-2H-benzo[b][1,4,5]oxathiazepin-2-yl)methyl)-4-methylphenyl)-3-(7-methoxy-1-methyl-1H-benzo[d][1,2,3]triazol-5-yl)propanoic acid]","cellular degradation of BRD4, linker library",[1]; MM.1S cells,showed cellular degradation of BRD4 to a similar level to DGY-06–177-pk2
"COc1cc([C@@H](CC(=O)O)c2ccc(C)c(CN3C[C@@H](C)Oc4cc(CCCOCCNC(=O)C[C@@H]5N=C(c6ccc(Cl)cc6)c6c(sc(C)c6C)-n6c(C)nnc65)ccc4S3(=O)=O)c2)cc2nnn(C)c12 [NJH-05–141, (S)-3-(3-(((R)-7-(3-(2-(2-((S)-4-(4-chlorophenyl)-2,3,9-trimethyl-6H-thieno[3,2-f][1,2,4]triazolo[4,3-a][1,4]diazepin-6-yl)acetamido)ethoxy)propyl)-4-methyl-1,1-dioxido-3,4-dihydro-2H-benzo[b][1,4,5]oxathiazepin-2-yl)methyl)-4-methylphenyl)-3-(7-methoxy-1-methyl-1H-benzo[d][1,2,3]triazol-5-yl)propanoic acid]","cellular degradation of BRD4, linker library",[1]; MM.1S cells,showed cellular degradation of BRD4 to a similar level to DGY-06–177-pk2
"CCOC(=O)C[C@@H](c1ccc(C)c(CN2C[C@@H](C)Oc3cc(CCCCCCNC(=O)C[C@@H]4N=C(c5ccc(Cl)cc5)c5c(sc(C)c5C)-n5c(C)nnc54)ccc3S2(=O)=O)c1)c1cc(OC)c2c(c1)nnn2C [NJH-05–146, Ethyl (S)-3-(3-(((R)-7-(6-(2-((S)-4-(4-chlorophenyl)-2,3,9-trimethyl-6H-thieno[3,2-f][1,2,4]triazolo[4,3-a][1,4]diazepin-6-yl)acetamido)hexyl)-4-methyl-1,1-dioxido-3,4-dihydro-2H-benzo[b][1,4,5]oxathiazepin-2-yl)methyl)-4-methylphenyl)-3-(7-methoxy-1-methyl-1H-benzo[d][1,2,3]triazol-5-yl)propanoate]",activity at prolonged timepoints,[1],inactive even at prolonged timepoints
same,"BRD4 degradation, negative control","[1]; MM.1S cells, 16-hour treatment at 0.1, 1, and 10 μM",did not result in degradation of BRD4
same,KEAP1 binding / engagement in TR-FRET Nrf2 peptide displacement assay,[3],did not bind KEAP1
same,IC50,[7],> 10000 nM
